Measured values: publication PMC3258117 (Journal of Medicinal Chemistry, 2011)
Where two headings read alike, the source gives them in different places.

What was measured:
[1] = test system: T. cruzi Tulahuen C4 amastigotes; assay: In vitro growth inhibition of T. cruzi amastigotes in infected L6 myoblasts; type: cell-based, Trypanosoma cruzi; conditions: for activity designation against T. cruzi: classes by IC50 criteria of b15; for fold increase of T. cruzi IC50 compared to the nitro-containing analog: non-nitro triazoles 19 and 31 versus 17 and 29
[2] = test system: T.b. rhodesiense STIB 900 trypomastigotes; assay: In vitro growth inhibition of T. b. rhodesiense bloodstream form trypomastigotes; type: cell-based, Trypanosoma brucei rhodesiense; conditions: for activity designation against T.b. rhodesiense: classes by IC50 criteria of b15
[3] = test system: L. donovani MHOM-ET-67/L82 axenic amastigotes; assay: In vitro growth inhibition of axenically cultured L. donovani amastigotes; type: cell-based, Leishmania donovani; conditions: SI = IC50 in L6 cells / IC50 in parasites
[4] = test system: L6 cells (rat skeletal myoblasts); assay: Cytotoxicity assessment using L6 cells; type: cell-based; conditions: read-out: Cytotox. L6 IC-50
T. cruzi = conditions: 2 mg/kg/day for 50 days, mice, acute phase of infection; cited from earlier work
[5] = 15 mg/kg given i.p. for 30 days; cited from earlier work
[6] = Reduction potential by cyclic voltammetry; type: physicochemical; conditions: cyclic voltammetry relative to Ag/AgCl
Summary of the method: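 Half-wave reduction potentials (E1/2) measured by cyclic voltammetry against an Ag/AgCl reference electrode, using a carbon mesh working electrode and a Pt wire counter electrode. The supporting electrolyte was 0.1M tetrabutylammonium hexafluorophosphate (TBAPF6).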

[7] = cited from earlier work
[8] = SI = IC50 in L6 cells / IC50 in parasites

6-Methyl-4-N-[3-(2-nitro-1H-1,2,4-triazol-1-yl)propyl]-pyrimidin-2,4-diamine hydrochloride [Compound 22]
T. cruzi SI [1, 8]: >8
activity designation against T. cruzi [1]: moderately active (IC50 = 4.0-60 μM)
T.b.rhodesiense SI [2, 8]: >131
L. donovani axen. SI [3]: ∼3
IC50 [4]: > 286 µM

Cl.O=[N+]([O-])c1ncn(CCCNc2c3ccccc3nc3ccccc23)n1 [Compound 1, 9-[(3-nitro-1H-1,2,4-triazolyl)-propylamino]acridine hydrochloride]
fraction of cures (T. cruzi): 20%
peripheral parasite levels (T. cruzi): rapid and persistent drop
toxicity in vivo [5]: demonstrated toxicity

Cl.O=[N+]([O-])c1nccn1CCCNc1nc(-c2ccccc2)nc2ccccc12 [Compound 8, N-[3-(2-Nitro-1H-imidazol-1-yl)propyl]-2-phenylquinazolin-4-amine hydrochloride]
E1/2 reduction potential ([6]; in DMSO): -1.03 V

Cc1cc(NCCCn2ccnc2[N+](=O)[O-])nc(N)n1.Cl [Compound 11, 6-Methyl-4-N-[3-(2-nitro-1H-imidazol-1-yl)propyl]-pyrimidin-2,4-diamine hydrochloride]
L. donovani axen. SI [3]: ∼3

Cl.O=[N+]([O-])c1ncn(CCCCNc2ccnc3cc(Cl)ccc23)n1 [Compound 17, 7-Chloro-N-[4-(3-nitro-1H-1,2,4-triazol-1-yl)butyl]quinolin-4-amine hydrochloride]
activity designation against T.b. rhodesiense [2]: active
E1/2 reduction potential ([6]; in CH3CN): -1.18 V

Cl.Clc1ccc2c(NCCCCn3cncn3)ccnc2c1 [Compound 19, 7-Chloro-N-[4-(1H-1,2,4-triazol-1-yl)butyl]quinolin-4-amine]
fold increase of T. cruzi IC50 compared to the nitro-containing analog [1]: 658 fold
L. donovani axen. SI [3]: ∼1

Cl.O=[N+]([O-])c1ncn(CCCNc2nc(-c3ccccc3)nc3ccccc23)n1 [Compound 20, N-[3-(3-Nitro-1H-1,2,4-triazol-1-yl)propyl]-2-phenyl-quinazolin-4-amine hydrochloride]
E1/2 reduction potential ([6]; in DMSO): -1.04 V

O=C1C(Cl)=C(NCCCn2cnc([N+](=O)[O-])n2)C(=O)c2ccccc21 [Compound 25, 2-Chloro-3-{[3-(3-nitro-1H-1,2,4-triazol-1-yl)propyl]amino}-1,4-dihydronaphthalene-1,4-dione]
fold greater effect on T. cruzi growth than 2-nitroimidazole counterpart ([1]; 3-nitrotriazole versus its 2-nitroimidazole analog): 2 fold

Cl.O=[N+]([O-])c1nccn1CCCNCc1cc(C(F)(F)F)cc(C(F)(F)F)c1 [Compound 26]
L. donovani axen. SI [3]: ∼2

Cl.O=[N+]([O-])c1ncn(CCCNCc2cc(C(F)(F)F)cc(C(F)(F)F)c2)n1 [Compound 29, {[3,5-bis(Trifluoromethyl)phenyl]methyl}[3-(3-nitro-1H-1,2,4-triazol-1-yl)propyl]amine hydrochloride]
activity designation against T. cruzi [1]: active
E1/2 reduction potential ([6]; in DMSO): -1.07 V

Cl.FC(F)(F)c1cc(CNCCCCn2cncn2)cc(C(F)(F)F)c1 [Compound 31, {[3,5-bis(Trifluoromethyl)phenyl]methyl}[4-(1H-1,2,4-triazol-1-yl)butyl]amine hydrochloride]
fold increase of T. cruzi IC50 compared to the nitro-containing analog [1]: 730 fold

Cl.O=[N+]([O-])c1ncn(CCCNCc2ccc(C(F)(F)F)cc2)n1 [Compound 37, [3-(3-Nitro-1H-1,2,4-triazol-1-yl)propyl]({[4-(trifluoromethyl)phenyl]methyl})amine hydrochloride]
activity designation against T. cruzi [1]: active

Cl.O=[N+]([O-])c1ncn(CCCN(Cc2ccc(C(F)(F)F)cc2)Cc2ccc(C(F)(F)F)cc2)n1 [Compound 38, [3-(3-Nitro-1H-1,2,4-triazol-1-yl)propyl]bis({[4-(trifluoromethyl)phenyl]methyl})amine hydrochloride]
activity designation against T. cruzi [1]: active
activity designation against T.b. rhodesiense [2]: active
E1/2 reduction potential ([6]; in DMSO): -1.06 V

Cl.Cl.O=[N+]([O-])c1nccn1CCCN1CCN(Cc2ccc(C(F)(F)F)cc2)CC1 [Compound 39, 1-[3-(2-Nitro-1H-imidazol-1-yl)propyl]-4-{[4-(trifluoromethyl)phenyl]methyl}piperazine dihydrochloride]
L. donovani axen. SI [3]: ∼1

Cl.Cl.O=[N+]([O-])c1ncn(CCCN2CCN(Cc3ccc(C(F)(F)F)cc3)CC2)n1 [Compound 40, 1-[3-(3-Nitro-1H-1,2,4-triazol-1-yl)propyl]-4-{[4-(trifluoromethyl)phenyl]methyl}piperazine dihydrochloride]
SI ([1]; Table 2, T. cruzi, IC50 in L6 cells / IC50 in parasites): >562

Cl.Cl.O=[N+]([O-])c1ncn(CCCCN2CCN(Cc3ccc(C(F)(F)F)cc3)CC2)n1 [Compound 41, 1-[4-(3-Nitro-1H-1,2,4-triazol-1-yl)butyl]-4-{[4-(trifluoromethyl)phenyl]methyl}piperazine dihydrochloride]
E1/2 reduction potential ([6]; in DMSO): -1.04 V

Cl.Cl.O=[N+]([O-])c1ncn(CCCN2CCN(c3ccc(C(F)(F)F)cc3)CC2)n1 [Compound 42, 1-[3-(3-Nitro-1H-1,2,4-triazol-1-yl)propyl]-4-[4-(trifluoromethyl)phenyl]piperazine dihydrochloride]
fold increased antichagasic activity compared to 40 and 41 ([1]; T. cruzi in vitro): about 10 fold

CC1CS(=O)(=O)CCN1/N=C/c1ccc([N+](=O)[O-])o1 (centres unmarked) [Nifurtimox, 4-(5-nitrofurfurylidenamino)-3-methylthio-morpholine-1,1-dioxide]
E1/2 reduction potential [7]: -0.88 V
